pEC50, pIC50, pKi: −log10 of the molar value.
Legend:
[1] = Plasma clearance in dog at 2 mg/kg, iv by LC/MS/MS analysis; type: ADME, organism-based, Canis lupus familiaris; parameters: dose 2 mg/kg, route intravenous
Outline: (§1)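 Fasted animals received an intravenous bolus in DMSO at 1.0 ml/kg (rat), 0.1 ml/kg (dog) or 0.1 ml/kg (rhesus), with n = 3. Blood was drawn into EDTA tubes, and plasma was separated by centrifugation and stored at −70°C. Drug was quantified by LC/MS/MS after protein precipitation.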

[2] = system: Hepatitis C virus; experiment: Antiviral activity against Hepatitis C virus containing NS3/4a ps38 sequence by transient cell-base protease activity; type: functional, organism-based, Hepacivirus hominis
Outline: (§2)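 Transient cell-based phenotype assay of protease activity, using NS3/4A sequences cloned from plasma of HCV-infected patients. EC50s were determined.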

[3] = Volume of distribution in rat at 2 mg/kg, iv by LC/MS/MS analysis; type: ADME, organism-based; parameters: dose 2 mg/kg, route intravenous; conditions: in vivo
Outline: (§3)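 Fasted animals received an IV bolus in DMSO at 1.0 ml/kg for rats and 0.1 ml/kg for dogs and rhesus monkeys, at 2 mg/kg; n = 3 per species. Blood was drawn into EDTA tubes at set times, and plasma was separated by centrifugation and stored at −70°C. Drug was quantified by LC/MS/MS after protein precipitation.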

[4] = system: Hepatitis C virus; experiment: Antiviral activity against Hepatitis C virus containing NS3/Q41R protease mutant activity by TaqMan-based assay; type: functional, organism-based, Hepacivirus hominis
[5] = Metabolic stability in dog liver assessed as drug level at 5 mg/kg, po after 24 hrs by LC/MS/MS analysis; type: ADME, organism-based, Canis lupus familiaris; parameters: dose 5 mg/kg, route oral; conditions: read-out: Drug uptake
Outline: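 Single oral dose in polyethylene glycol 400 (2.0 ml/kg). A liver biopsy (~200 μl) was taken under sedation and homogenized in 4 volumes of deionized water. Drug was quantified by LC/MS/MS after protein precipitation.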

[6] = molecular target: Procathepsin L (Homo sapiens, UniProt P07711); experiment: Inhibition of human Cathepsin L
[7] = molecular target: T1, Cathepsin F (Homo sapiens, UniProt Q9UBX1); experiment: Inhibition of human Cathepsin F
T1 sequence (Q9UBX1 whole entry): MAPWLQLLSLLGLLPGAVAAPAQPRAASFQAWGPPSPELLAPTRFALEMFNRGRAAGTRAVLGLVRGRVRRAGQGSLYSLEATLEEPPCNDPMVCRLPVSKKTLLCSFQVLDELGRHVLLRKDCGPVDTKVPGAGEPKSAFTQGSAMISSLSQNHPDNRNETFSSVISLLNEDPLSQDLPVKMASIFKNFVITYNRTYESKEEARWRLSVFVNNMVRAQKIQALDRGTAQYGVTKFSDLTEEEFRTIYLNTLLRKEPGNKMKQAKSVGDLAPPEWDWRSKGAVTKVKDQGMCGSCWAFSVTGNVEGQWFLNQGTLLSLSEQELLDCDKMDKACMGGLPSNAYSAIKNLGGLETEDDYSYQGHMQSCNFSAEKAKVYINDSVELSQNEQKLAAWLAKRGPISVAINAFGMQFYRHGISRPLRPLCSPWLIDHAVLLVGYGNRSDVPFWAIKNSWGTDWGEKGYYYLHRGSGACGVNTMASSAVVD

[8] = AUC (0-24 hrs) in rhesus monkey at 2 mg/kg, iv by LC/MS/MS analysis; type: ADME, organism-based, Macaca mulatta; parameters: time < 24 hr, dose 2 mg/kg, route intravenous; conditions: plasma; outline: as §1
[9] = system: Hepatitis C virus; experiment: Antiviral activity against Hepatitis C virus containing NS3/4a ps36 sequence by transient cell-base protease activity; type: functional, organism-based, Hepacivirus hominis; outline: as §2
[10] = system: Hepatitis C virus; experiment: Antiviral activity against Hepatitis C virus containing NS3/4a ps30 sequence by transient cell-base protease activity; type: functional, organism-based, Hepacivirus hominis; outline: as §2
[11] = Plasma clearance in rhesus monkey at 2 mg/kg, iv by LC/MS/MS analysis; type: ADME, organism-based, Macaca mulatta; parameters: dose 2 mg/kg, route intravenous; outline: as §3
[12] = system: Hepatitis C virus; experiment: Antiviral activity against Hepatitis C virus containing NS3/4a ps33 sequence by transient cell-base protease activity; type: functional, organism-based, Hepacivirus hominis; outline: as §2
[13] = system: Hepatitis C virus; experiment: Antiviral activity against Hepatitis C virus containing NS3/F43S protease mutant activity by TaqMan-based assay; type: functional, organism-based, Hepacivirus hominis
[14] = molecular target: T2, Cathepsin K (Homo sapiens, UniProt P43235); experiment: Inhibition of human Cathepsin K
T2 sequence (P43235 whole entry): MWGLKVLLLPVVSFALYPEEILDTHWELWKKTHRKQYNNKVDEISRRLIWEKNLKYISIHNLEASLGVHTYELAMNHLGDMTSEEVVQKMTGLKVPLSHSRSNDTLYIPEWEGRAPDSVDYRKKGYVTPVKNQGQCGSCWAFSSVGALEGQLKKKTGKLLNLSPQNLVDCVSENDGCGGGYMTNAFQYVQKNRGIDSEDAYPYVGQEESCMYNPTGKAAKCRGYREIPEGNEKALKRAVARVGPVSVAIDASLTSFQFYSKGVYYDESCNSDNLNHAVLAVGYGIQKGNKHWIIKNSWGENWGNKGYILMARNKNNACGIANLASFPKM

[15] = Inhibition of Hepatitis C virus genotype 1a NS3/4A protease activity; parameters: species or system Hepatitis C virus subtype 1a
Outline: (§4)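 Recombinant NS3/4A protease was expressed in and purified from E. coli. Inhibition was measured by a time-resolved, internally quenched fluorescence assay at low enzyme concentration. Kis were reported.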

[16] = system: Hepatitis C virus; experiment: Antiviral activity against Hepatitis C virus containing NS3/4a ps32 sequence by transient cell-base protease activity; type: functional, organism-based, Hepacivirus hominis; outline: as §2
[17] = system: Hepatitis C virus; experiment: Antiviral activity against Hepatitis C virus containing NS3/4a ps37 sequence by transient cell-base protease activity; type: functional, organism-based, Hepacivirus hominis; outline: as §2
[18] = system: Hepatitis C virus; experiment: Antiviral activity against Hepatitis C virus containing NS3/4a Con1 sequence by transient cell-base protease activity; type: functional, organism-based, Hepacivirus hominis
[19] = system: Hepatitis C virus; experiment: Antiviral activity against Hepatitis C virus containing NS3/4a ps20 sequence by transient cell-base protease activity; type: functional, organism-based, Hepacivirus hominis; outline: as §2
[20] = Half life in rhesus monkey at 2 mg/kg, iv by LC/MS/MS analysis; type: ADME, organism-based, Macaca mulatta; parameters: dose 2 mg/kg, route intravenous; conditions: in vivo; outline: as §1
[21] = system: Pan troglodytes; experiment: AUC in chimpanzee at 10 mg/kg, po from 0 to 24 hrs by LC/MS/MS analysis; conditions: in vivo
[22] = Inhibition of Hepatitis C virus genotype 2a NS3/4A protease activity; parameters: species or system Hepatitis C virus subtype 2a; outline: as §4
[23] = system: Hepatitis C virus genotype 1b; experiment: Antiviral activity against Hepatitis C virus genotype 1b containing NS3/con1 protease mutant by TaqMan-based assay; conditions: subtype 1b
[24] = molecular target: Serine protease 1 (Homo sapiens, UniProt P07477); experiment: Inhibition of human Trypsin activity
[25] = Volume of distribution in rhesus monkey at 2 mg/kg, iv by LC/MS/MS analysis; type: ADME, organism-based, Macaca mulatta; parameters: dose 2 mg/kg, route intravenous; conditions: in vivo; outline: as §3
[26] = system: Hepatitis C virus; experiment: Antiviral activity against Hepatitis C virus containing NS3/A156T protease mutant activity by TaqMan-based assay; type: functional, organism-based, Hepacivirus hominis
Outline: (§5)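 Panel of stable HCV replicon cell lines carrying NS3 protease mutations. Replicon RNA read out by a TaqMan-based assay, and EC50 values determined.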

[27] = system: Hepatitis C virus; experiment: Antiviral activity against Hepatitis C virus genotype 1b infected in […] cell by cell-based HCV replicon assay in presence of 10% fetal bovine serum; type: functional, organism-based, Hepacivirus hominis
Outline: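 Stable genotype 1b (con1) replicon cell line HB1, assayed in medium with 10% fetal bovine serum.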

[28] = system: Hepatitis C virus; experiment: Antiviral activity against Hepatitis C virus containing NS3/R155K protease mutant activity by TaqMan-based assay; type: functional, organism-based, Hepacivirus hominis; outline: as §5
[29] = system: Hepatitis C virus; experiment: Antiviral activity against Hepatitis C virus containing NS3/4a H77 sequence by transient cell-base protease activity; type: functional, organism-based, Hepacivirus hominis
[30] = molecular target: Cathepsin S (Homo sapiens, UniProt P25774); experiment: Inhibition of human Cathepsin S
[31] = system: Hepatitis C virus; experiment: Antiviral activity against Hepatitis C virus containing NS3/4a ps41 sequence by transient cell-base protease activity; type: functional, organism-based, Hepacivirus hominis; outline: as §2

Chain of Cathepsin S (P25774 whole entry): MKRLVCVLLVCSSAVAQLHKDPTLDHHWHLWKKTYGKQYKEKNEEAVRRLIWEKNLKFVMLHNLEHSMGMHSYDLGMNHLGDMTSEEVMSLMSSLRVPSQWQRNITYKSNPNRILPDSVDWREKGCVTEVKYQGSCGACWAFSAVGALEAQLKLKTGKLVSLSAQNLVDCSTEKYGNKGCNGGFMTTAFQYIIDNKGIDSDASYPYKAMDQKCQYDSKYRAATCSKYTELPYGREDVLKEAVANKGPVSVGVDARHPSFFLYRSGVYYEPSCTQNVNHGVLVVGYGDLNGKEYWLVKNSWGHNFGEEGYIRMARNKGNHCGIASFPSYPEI
Chain of Serine protease 1 (P07477 whole entry): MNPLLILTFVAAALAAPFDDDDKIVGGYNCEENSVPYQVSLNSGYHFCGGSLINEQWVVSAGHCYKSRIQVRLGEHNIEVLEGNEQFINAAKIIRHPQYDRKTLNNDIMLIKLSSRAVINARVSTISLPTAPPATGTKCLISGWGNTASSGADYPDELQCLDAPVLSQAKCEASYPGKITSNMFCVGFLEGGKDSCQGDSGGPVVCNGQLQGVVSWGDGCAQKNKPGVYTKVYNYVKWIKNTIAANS
Chain of Procathepsin L (P07711 whole entry): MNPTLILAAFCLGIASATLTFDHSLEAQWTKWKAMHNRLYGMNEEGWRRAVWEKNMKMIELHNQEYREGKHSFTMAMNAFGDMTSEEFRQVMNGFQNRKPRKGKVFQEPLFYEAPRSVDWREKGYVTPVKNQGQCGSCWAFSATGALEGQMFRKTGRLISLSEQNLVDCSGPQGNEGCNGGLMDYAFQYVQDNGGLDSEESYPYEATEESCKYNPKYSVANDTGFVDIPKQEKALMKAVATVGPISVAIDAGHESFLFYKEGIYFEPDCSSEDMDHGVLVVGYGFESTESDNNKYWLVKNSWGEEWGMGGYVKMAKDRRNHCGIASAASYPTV

SMILES: CC[C@@H]1C[C@]1(NC(=O)[C@@H]1C[C@@H]2CN1C(=O)[C@H](C(C)(C)C)NC(=O)OCC(C)(C)CCCCc1cccc3c1CN(C3)C(=O)O2)C(=O)NS(=O)(=O)C1CC1 [VANIPREVIR]
- clearance [1]: 11 mL/min/kg
- pEC50 [2]: 8.22
- Vd [3]: 1.9 L/kg
- pEC50 [4]: 8.28
- concentration at 24 h [5]: 600 nM
- pIC50 [6]: < 5.00
- pIC50 [7]: < 5.00
- AUC(0-t) at 24 h [8]: 2.5 µM·h
- pEC50 [9]: 8.31
- pEC50 [10]: 7.57
- clearance [11]: 18 mL/min/kg
- pEC50 [12]: 8.02
- pEC50 [13]: 8.11
- pIC50 [14]: < 5.00
- pKi [15]: 10.15
- pEC50 [16]: 8.42
- pEC50 [17]: 8.19
- pEC50 [18]: 8.39
- pEC50 [19]: 8.54
- half-life [20]: 1.3 h
- AUC [21]: 5.2 µM·h
- pKi [22]: 9.00
- pEC50 [23]: 8.80
- pIC50 [24]: < 5.00
- Vd [25]: 0.4 L/kg
- pEC50 [26]: 6.70
- pEC50 [27]: 8.30
- pEC50 [28]: 6.46
- pEC50 [29]: 8.35
- pIC50 [30]: < 5.00
- pEC50 [31]: 7.72
